The values that follow come from ChEMBL document CHEMBL1132920, “Syntheses of (R)- and (S)-2- and 6-fluoronorepinephrine and (R)- and (S)-2- and 6-fluoroepinephrine: effect of stereochemistry on fluorine-induced adrenergic selectivities” (J Med Chem, 2000).

In experiment [1] the target is T1, Adrenergic receptor alpha-1 (Rattus norvegicus, UniProt P15823+P23944+P43140).
T1 sequence (P15823 whole entry): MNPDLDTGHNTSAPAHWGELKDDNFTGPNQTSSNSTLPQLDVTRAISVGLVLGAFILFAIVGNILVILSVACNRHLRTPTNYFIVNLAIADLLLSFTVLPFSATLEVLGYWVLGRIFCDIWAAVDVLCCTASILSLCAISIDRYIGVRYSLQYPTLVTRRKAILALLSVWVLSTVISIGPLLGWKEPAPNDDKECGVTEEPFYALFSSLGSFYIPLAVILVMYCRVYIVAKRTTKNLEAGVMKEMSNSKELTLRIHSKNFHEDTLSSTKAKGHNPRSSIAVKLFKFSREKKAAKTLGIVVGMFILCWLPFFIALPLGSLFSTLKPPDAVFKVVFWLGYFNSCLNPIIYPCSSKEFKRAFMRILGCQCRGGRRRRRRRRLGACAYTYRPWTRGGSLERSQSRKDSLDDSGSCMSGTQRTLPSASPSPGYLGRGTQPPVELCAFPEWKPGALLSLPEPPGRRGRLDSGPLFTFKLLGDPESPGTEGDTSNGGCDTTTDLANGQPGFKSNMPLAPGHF
T1 sequence (P23944 whole entry): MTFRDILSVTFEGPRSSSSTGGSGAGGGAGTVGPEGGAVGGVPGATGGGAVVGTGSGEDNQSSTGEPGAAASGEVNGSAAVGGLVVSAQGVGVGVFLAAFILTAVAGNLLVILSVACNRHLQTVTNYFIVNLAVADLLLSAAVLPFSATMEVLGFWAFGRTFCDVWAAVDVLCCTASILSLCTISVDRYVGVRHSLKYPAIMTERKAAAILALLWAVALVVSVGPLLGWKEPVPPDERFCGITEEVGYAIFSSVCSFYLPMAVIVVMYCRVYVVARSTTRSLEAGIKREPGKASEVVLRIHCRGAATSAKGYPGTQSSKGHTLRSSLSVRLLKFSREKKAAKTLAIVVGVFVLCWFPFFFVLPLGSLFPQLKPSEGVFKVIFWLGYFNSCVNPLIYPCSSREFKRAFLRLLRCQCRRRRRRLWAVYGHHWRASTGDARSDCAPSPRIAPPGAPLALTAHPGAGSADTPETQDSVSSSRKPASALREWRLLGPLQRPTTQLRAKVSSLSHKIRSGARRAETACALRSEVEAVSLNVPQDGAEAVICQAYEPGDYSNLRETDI
T1 sequence (P43140 whole entry): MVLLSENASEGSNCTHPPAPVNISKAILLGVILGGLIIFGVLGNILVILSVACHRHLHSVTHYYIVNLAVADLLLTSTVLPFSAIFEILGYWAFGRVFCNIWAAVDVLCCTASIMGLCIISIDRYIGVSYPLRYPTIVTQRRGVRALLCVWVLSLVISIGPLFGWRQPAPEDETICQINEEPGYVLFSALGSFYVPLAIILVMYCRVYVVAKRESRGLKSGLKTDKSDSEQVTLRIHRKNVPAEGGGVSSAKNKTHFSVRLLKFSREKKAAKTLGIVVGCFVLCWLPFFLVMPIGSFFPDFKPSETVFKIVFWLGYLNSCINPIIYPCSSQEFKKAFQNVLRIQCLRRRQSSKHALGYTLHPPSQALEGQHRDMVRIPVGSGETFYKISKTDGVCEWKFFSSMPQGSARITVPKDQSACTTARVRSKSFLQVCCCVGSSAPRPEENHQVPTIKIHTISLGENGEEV
Nature of the experiment: Binding of [3H]prazosin to alpha-1 adrenergic receptor of rat cerebral cortical membranes. The experiment is classed as cell membranes, Membrane. In short, it runs like this:
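Affinity at alpha-1 adrenergic receptors measured as inhibition of specific [3H]prazosin binding to rat cerebral cortical membranes.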

In experiment [2] the target is T2, Adrenergic receptor alpha-2 (Rattus norvegicus, UniProt P22086+P19328+P22909).
T2 sequence (P22086 whole entry): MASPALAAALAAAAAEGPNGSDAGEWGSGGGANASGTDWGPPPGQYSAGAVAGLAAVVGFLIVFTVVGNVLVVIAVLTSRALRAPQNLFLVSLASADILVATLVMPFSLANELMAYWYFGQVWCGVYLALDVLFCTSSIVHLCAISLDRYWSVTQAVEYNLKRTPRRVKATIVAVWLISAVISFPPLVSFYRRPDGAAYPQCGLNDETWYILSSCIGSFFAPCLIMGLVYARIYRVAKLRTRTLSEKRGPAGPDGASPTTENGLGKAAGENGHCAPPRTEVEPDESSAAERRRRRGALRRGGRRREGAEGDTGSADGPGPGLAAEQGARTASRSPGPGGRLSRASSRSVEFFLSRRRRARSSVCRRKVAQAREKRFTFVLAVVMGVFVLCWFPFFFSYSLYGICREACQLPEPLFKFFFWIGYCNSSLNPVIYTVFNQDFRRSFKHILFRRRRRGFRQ
T2 sequence (P19328 whole entry): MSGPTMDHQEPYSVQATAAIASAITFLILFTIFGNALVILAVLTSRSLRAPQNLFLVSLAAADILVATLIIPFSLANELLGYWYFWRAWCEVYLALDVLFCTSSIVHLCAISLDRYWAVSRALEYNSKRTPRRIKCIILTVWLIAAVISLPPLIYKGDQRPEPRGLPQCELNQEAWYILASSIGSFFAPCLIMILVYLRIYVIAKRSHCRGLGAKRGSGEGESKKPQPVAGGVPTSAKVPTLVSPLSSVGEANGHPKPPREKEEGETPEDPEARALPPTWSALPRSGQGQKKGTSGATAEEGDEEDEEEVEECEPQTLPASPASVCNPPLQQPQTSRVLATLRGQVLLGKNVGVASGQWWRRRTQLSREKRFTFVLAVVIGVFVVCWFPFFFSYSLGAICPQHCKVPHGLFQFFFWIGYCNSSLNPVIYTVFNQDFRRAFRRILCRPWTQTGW
T2 sequence (P22909 whole entry): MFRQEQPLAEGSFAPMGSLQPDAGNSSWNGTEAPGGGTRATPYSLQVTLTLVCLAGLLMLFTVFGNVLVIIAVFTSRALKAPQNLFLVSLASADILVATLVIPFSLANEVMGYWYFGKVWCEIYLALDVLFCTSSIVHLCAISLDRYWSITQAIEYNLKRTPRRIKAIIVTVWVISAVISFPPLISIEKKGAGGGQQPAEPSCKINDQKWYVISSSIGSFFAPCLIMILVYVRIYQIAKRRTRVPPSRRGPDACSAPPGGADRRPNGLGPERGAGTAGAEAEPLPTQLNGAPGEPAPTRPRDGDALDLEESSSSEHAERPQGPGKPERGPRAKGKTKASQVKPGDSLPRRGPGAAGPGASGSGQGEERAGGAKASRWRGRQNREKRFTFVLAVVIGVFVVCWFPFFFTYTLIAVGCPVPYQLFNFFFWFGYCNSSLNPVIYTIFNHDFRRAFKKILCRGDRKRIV
Nature of the experiment: Binding of [3H]clonidine to alpha-2-adrenergic receptor of rat cerebral cortical membranes. The class given is cell membranes, Membrane.

In experiment [3] the target is Beta-1 adrenergic receptor (Rattus norvegicus, UniProt P18090). Nature of the experiment: Binding of [3H]dihydroalprenolol to beta-1 adrenergic receptor of rat cerebral cortical membranes. The class given is cell membranes, Membrane. In short, it runs like this:
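Competition assay measuring displacement of specific [3H]dihydroalprenolol binding from rat cerebral cortical membranes to give beta-1 adrenergic receptor affinity.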

Experiment [4] deals with Adrenergic receptor alpha-1 (Rattus norvegicus) (UniProt P15823+P23944+P43140). Nature of the experiment: Binding of [3H]prazosin to alpha-1 adrenergic receptor of rat cerebral cortical membranes at 100 uM. The class given is cell membranes. Particulars: Membrane.

Structures are written as SMILES.

By Ki is commonly meant a dissociation constant, usually derived from enzyme kinetics or from competition with a known ligand. A lower Ki goes with a stronger hold on the target. The inhibition is the change of the read-out against control, counted positive when it falls.

Beta-1 adrenergic receptor, sequence (P18090 whole entry): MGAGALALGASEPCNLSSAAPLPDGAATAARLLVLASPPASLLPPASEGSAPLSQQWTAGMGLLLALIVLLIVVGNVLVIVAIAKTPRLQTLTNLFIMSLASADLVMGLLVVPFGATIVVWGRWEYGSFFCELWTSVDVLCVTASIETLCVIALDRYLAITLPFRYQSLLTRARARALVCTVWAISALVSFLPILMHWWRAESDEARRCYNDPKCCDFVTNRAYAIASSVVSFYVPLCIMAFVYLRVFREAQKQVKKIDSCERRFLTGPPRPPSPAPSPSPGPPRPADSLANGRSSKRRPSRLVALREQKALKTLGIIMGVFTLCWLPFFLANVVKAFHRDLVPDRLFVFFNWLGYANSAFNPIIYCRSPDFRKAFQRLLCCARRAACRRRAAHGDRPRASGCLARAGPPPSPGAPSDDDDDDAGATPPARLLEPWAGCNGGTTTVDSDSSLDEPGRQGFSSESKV

Turning to `NC[C@H](O)c1ccc(O)c(O)c1F`, the inhibition constant (Ki) in experiment [1] is ~ 25 uM; in experiment [2] it was 0.55 µM.
Turning to `CNC[C@H](O)c1ccc(O)c(O)c1` (racemic) [EPINEPHRINE], the inhibition constant Ki in experiment [3] amounted to 2.1 µM. That is a single-digit micromolar value.
Turning to `CNC[C@@H](O)c1ccc(O)c(O)c1F`, the Ki in experiment [1] was ~ 40 uM; in experiment [2], 0.053 µM.
In the case of `CNCC(O)c1cc(O)c(O)cc1F` (racemic), the Ki in experiment [3] is around 140 µM; in experiment [2], 0.014 µM.
In the same order, the values of `CNC[C@@H](O)c1cc(O)c(O)cc1F` are around 400 µM and 0.078 µM.
In the case of `NCC(O)c1cc(O)c(O)cc1F` (racemic), in experiment [4], the inhibition worked out at 20%.
In the case of `NC[C@H](O)c1cc(O)c(O)cc1F`, in experiment [1], the Ki was 3.7 µM.
`CNC[C@@H](O)c1ccc(O)c(O)c1` [L-ADRENALINE] showed a Ki in experiment [3] of 13 µM. In other words, the double-digit micromolar range.
On to `NC[C@@H](O)c1cc(O)c(O)cc1F`, for which, in experiment [1], the Ki is reported as ~ 12 uM.
With `NC[C@@H](O)c1ccc(O)c(O)c1F`, in experiment [4], the inhibition came out at 12%. The Ki in experiment [2] is 0.32 µM.
As to `CNC[C@H](O)c1ccc(O)c(O)c1F`, the Ki in experiment [2] is 0.067 µM.
`NCCc1ccc(O)c(O)c1F`: the figures for the Ki in experiment [1], in experiment [3] and in experiment [2] were 16 µM, 19 µM and 0.12 µM, respectively.
Consider `NCCc1ccc(O)c(O)c1` [DOPAMINE], for which the inhibitory constant (Ki) in experiment [1] was 14 µM; in experiment [2] it was 0.058 µM.
Consider `NCCc1cc(O)c(O)cc1F`, for which the Ki was found to be 6 µM in experiment [1], 41 µM in experiment [3] and 0.04 µM in experiment [2].
Regarding `NCC(O)c1ccc(O)c(O)c1F` (racemic), the Ki in experiment [1] was ~ 50 uM; in experiment [2], 0.6 µM.
In experiment [2], `CNCC(O)c1ccc(O)c(O)c1F` (racemic) showed a Ki of 0.06 µM. This lies in the double-digit nanomolar range.
Turning to `CNC[C@H](O)c1cc(O)c(O)cc1F`, the Ki is around 100 µM in experiment [3] and 0.013 µM in experiment [2].
In turn, `NCC(O)c1ccc(O)c(O)c1` (single isomer, unassigned) showed an inhibition in experiment [4] of 18%.
